21 molecules from ChEMBL document CHEMBL1681730, “17,20-lyase inhibitors. Part 4: design, synthesis and structure-activity relationships of naphthylmethylimidazole derivatives as novel 17,20-lyase inhibitors” (Bioorg Med Chem, 2011) can be followed below.

Each structure is given as a SMILES string.

For one assay, the species on record is Homo sapiens. The assay is described as follows: Ratio of IC50 for human CYP3A4 to IC50 for human 17,20-lyase. In short, it runs like this:
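Two assays. Human 17,20-lyase: recombinant P450c17 (0.5 pmol) with cytochrome b5 and NADPH-P450 reductase, 10 nM [1,2-3H]-17α-hydroxypregnenolone, 5 mM NADPH, 1 mM MgCl2, pH 7.4 phosphate, 1–1000 nM compound, 15 min at 37 °C. DHEA separated by TLC, IC50 calculated. CYP3A4: recombinant enzyme, 100 μM testosterone, NADPH-regenerating system, 30 min at 37 °C, 6-hydroxytestosterone measured by HPLC.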

Assay [1] concerns the target T1, Steroid 17-alpha-hydroxylase/17,20 lyase (Homo sapiens, UniProt P05093).
T1 sequence (P05093 whole entry): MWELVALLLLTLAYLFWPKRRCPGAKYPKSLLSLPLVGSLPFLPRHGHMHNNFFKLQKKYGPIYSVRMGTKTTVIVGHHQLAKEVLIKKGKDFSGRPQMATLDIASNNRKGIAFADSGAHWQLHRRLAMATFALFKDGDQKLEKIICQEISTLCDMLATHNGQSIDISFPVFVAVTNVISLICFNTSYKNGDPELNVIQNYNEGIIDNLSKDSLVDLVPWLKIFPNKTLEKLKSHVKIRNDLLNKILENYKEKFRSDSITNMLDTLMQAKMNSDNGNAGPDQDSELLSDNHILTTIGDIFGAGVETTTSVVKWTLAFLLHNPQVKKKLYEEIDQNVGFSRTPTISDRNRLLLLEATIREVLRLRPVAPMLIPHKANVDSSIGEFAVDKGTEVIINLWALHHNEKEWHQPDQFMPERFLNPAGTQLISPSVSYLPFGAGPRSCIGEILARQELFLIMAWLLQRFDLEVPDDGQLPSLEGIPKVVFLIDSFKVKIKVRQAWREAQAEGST
The experiment in a line: Inhibition of 17,20 lyase activity in human. An outline of the steps:
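Recombinant P450c17 (0.5 pmol) with cytochrome b5 (0.5 pmol) and NADPH-P450 reductase (20.8 ng) in 75 mM phosphate pH 7.4 with 1 mM MgCl2. Substrate 10 nM [1,2-3H]-17α-hydroxypregnenolone, 5 mM NADPH, compound 1–1000 nM. Incubated 15 min at 37 °C, ethyl acetate extraction, DHEA separated from substrate by silica TLC (cyclohexane–ethyl acetate 3:2). IC50 taken as 50% reduction in product.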

The target of assay [2] is T2, Steroid 17-alpha-hydroxylase/17,20 lyase (Rattus norvegicus, UniProt P11715).
T2 sequence (P11715 whole entry): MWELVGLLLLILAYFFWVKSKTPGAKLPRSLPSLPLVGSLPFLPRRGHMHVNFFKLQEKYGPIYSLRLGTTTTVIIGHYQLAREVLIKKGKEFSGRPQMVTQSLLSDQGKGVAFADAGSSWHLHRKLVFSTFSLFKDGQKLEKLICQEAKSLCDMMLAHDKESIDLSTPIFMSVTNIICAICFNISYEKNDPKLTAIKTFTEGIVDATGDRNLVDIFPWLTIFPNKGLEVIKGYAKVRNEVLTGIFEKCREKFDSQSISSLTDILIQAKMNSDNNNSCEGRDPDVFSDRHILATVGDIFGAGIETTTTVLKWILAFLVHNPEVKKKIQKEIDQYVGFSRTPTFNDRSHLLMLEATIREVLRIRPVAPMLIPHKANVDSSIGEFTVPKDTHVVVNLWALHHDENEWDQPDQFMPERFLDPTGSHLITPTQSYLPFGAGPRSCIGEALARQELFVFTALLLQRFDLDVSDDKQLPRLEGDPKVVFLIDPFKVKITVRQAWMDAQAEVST
The experiment in a line: Inhibition of 17,20 lyase activity in Sprague-Dawley rat testicular microsomes. Also on record: species or system Testis. In short, it runs like this: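 Testicular microsomes from 13-week-old male SD rats (7 µg protein) in 75 mM phosphate buffer, pH 7.4, with 10 nM [1,2-3H]-17α-hydroxyprogesterone, 5 mM NADPH, and 1–1000 nM test compound (all final). Compounds were diluted in DMF and then in water. Incubation ran 15 min at 37 °C and was stopped with ethyl acetate. IC50 is the concentration that halves product formation.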

The target in another assay is Cytochrome P450 3A4 (Homo sapiens, UniProt P08684). The experiment in a line: Inhibition of human CYP3A4. It counts as ADME.
Assay [3] has as its system Cynomolgus monkey. The experiment in a line: Antiandrogenic activity in cynomolgus monkey assessed as reduction serum DHEA level at 1 mg/kg, po at 4 hrs (reference value: 105.7 +/- 4.2%). The arrangement: scale not given: the % may be the effect or the level left. It counts as functional, Macaca fascicularis. In short, it runs like this:
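Adult male cynomolgus monkeys (23 ± 2 °C, 12:12 h light/dark) given a single oral 1 mg/kg dose as a suspension in 0.5% methylcellulose. Serum collected just before dosing and at 4 and 8 h, stored at −30 °C, and assayed by RIA. Values expressed as % of the 0 h level, mean ± SD, n = 3. Dunnett test against vehicle.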

The test system of assay [4] is Cynomolgus monkey. The assay is described as follows: Antiandrogenic activity in cynomolgus monkey assessed as reduction serum testosterone level at 1 mg/kg, po at 4 hrs (reference value: 89.1 +/- 15.6%). It counts as functional, Macaca fascicularis. Also on record: scale not given: the % may be the effect or the level left.
For assay [5], the system named is Cynomolgus monkey. The assay is described as follows: Antiandrogenic activity in cynomolgus monkey assessed as reduction serum DHEA level at 1 mg/kg, po at 8 hrs (reference value: 38.5 +/- 18.4%). It counts as functional, Macaca fascicularis. The arrangement: scale not given: the % may be the effect or the level left.
For assay [6], the system named is Cynomolgus monkey. The assay is described as follows: Antiandrogenic activity in cynomolgus monkey assessed as reduction serum testosterone level at 1 mg/kg, po at 8 hrs (reference value: 68.5 +/- 27.3%). The arrangement: scale not given: the % may be the effect or the level left. The format is functional, Macaca fascicularis.
The next assay addresses T3, Cytochrome P450c11B3 (Rattus norvegicus, UniProt Q64546).
T3 sequence (Q64546 whole entry): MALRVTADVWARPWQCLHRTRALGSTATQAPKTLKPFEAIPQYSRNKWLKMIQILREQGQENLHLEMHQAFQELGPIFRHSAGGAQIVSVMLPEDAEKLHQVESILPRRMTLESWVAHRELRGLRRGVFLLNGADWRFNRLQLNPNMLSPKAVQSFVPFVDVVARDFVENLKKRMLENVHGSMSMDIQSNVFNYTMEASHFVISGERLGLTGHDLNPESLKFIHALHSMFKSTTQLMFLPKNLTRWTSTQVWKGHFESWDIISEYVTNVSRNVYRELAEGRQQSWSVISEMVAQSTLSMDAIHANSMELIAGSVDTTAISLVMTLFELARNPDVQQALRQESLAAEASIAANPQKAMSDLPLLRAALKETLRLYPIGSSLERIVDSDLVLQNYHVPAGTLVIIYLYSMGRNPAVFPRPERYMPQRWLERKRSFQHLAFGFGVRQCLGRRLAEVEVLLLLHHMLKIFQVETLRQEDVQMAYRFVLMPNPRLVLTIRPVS
The assay is described as follows: Inhibition of 11-hydroxylase activity in Sprague-Dawley rat adrenal gland. It counts as tissue-based. In short, it runs like this: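 Mitochondrial fraction from SD rat adrenal glands, 4 µg protein, in 200 mM mannitol, 4.5 mM HEPES, 2.3 mM K phosphate pH 7.4, 0.1 mM EDTA, 0.03% BSA, 4.5 mM NADPH, 11 mM CaCl2. Substrate 10 nM [1,2-3H]-11-deoxycortisol. Test compound 1–1000 nM, diluted in DMF. Incubated 30 min at 37 °C, stopped with ethyl acetate. Final concentrations.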

Sequence of Cytochrome P450 3A4 (P08684 whole entry): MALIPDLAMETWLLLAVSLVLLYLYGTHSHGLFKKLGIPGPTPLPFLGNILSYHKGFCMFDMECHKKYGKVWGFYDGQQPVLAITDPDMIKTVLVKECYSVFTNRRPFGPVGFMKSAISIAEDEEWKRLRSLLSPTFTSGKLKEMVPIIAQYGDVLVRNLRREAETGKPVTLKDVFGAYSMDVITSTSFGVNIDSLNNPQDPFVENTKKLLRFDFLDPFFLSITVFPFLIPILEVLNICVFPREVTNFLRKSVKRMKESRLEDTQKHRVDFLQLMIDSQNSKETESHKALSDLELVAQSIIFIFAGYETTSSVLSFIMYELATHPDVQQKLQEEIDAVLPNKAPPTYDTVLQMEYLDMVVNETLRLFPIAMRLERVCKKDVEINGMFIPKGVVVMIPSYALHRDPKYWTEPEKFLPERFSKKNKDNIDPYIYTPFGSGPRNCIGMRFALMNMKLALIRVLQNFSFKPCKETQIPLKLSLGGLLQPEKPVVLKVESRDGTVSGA

Turning to `COc1ccc2cc([C@](O)(c3c[nH]cn3)C(C)C)ccc2c1`, in the assay filed under Homo sapiens, the Ratio IC50 was below 36. The IC50 in assay [1] was 0.028 µM; in [2], 0.021 µM; on Cytochrome P450 3A4 it was below 1 µM.
With `CC(C)[C@](O)(c1ccc2c3c(ccc2c1)C(=O)N(C)C3)c1c[nH]cn1`, the Activity turned out to be 16.8% in the assay on Cynomolgus monkey [3], 13.2% in the assay with Cynomolgus monkey [4], 7.7% with Cynomolgus monkey [5] and 9.8% in the assay with Cynomolgus monkey [6]. Also, the Ratio IC50 in the assay listed under Homo sapiens is above 1000.
Turning to `CC(C)[C@@](O)(c1ccc2c3c(ccc2c1)C(=O)N(C)C3)c1cnc[nH]1`, the IC50 on Cytochrome P450c11B3 was above 1 µM; in assay [1], 0.27 µM; in [2], 0.11 µM; against Cytochrome P450 3A4, above 10 µM.
Regarding `CC(=O)c1ccc2cc(C(O)(c3c[nH]cn3)C(C)C)ccc2c1` (racemic), in the assay filed under Homo sapiens, the Ratio IC50 came to 50. Further, the IC50 in assay [1] amounted to 0.028 µM; in [2] it was 0.014 µM; against Cytochrome P450 3A4 it was 1.4 µM.
For `CC(=O)Nc1ccc2cc(C(O)(c3c[nH]cn3)C(C)C)ccc2c1` (racemic), in that order: below 26, 0.039 µM, 0.029 µM and below 1 µM.
For the molecule `CNC(=O)Nc1ccc2cc(C(O)(c3c[nH]cn3)C(C)C)ccc2c1` (racemic), the Ratio IC50 in the assay filed under Homo sapiens was below 28. The IC50 in assay [1] is 0.036 µM; in [2], 0.011 µM; at Cytochrome P450 3A4, below 1 µM.
For `COC(=O)c1ccc2cc(C(O)(c3c[nH]cn3)C(C)C)ccc2c1` (racemic), in that order: 58, 0.024 µM, 0.043 µM and 1.4 µM.
In the case of `CC(C)C(O)(c1ccc2cc(C(N)=O)ccc2c1)c1c[nH]cn1` (racemic), the IC50 in assay [1] is 0.03 µM; in assay [2], below 0.01 µM; at Cytochrome P450 3A4, 3.7 µM.
Consider `CNC(=O)c1ccc2cc(C(O)(c3c[nH]cn3)C(C)C)ccc2c1` (racemic), for which the Ratio IC50 in the assay listed under Homo sapiens is 225. Also, the IC50 was 0.016 µM in assay [1], 0.006 µM in [2] and 3.6 µM against Cytochrome P450 3A4.
Consider `CCNC(=O)c1ccc2cc(C(O)(c3c[nH]cn3)C(C)C)ccc2c1` (racemic), for which the values for the IC50 (in assay [1]; in assay [2]; against Cytochrome P450 3A4) were 0.046 µM, 0.011 µM and 5.7 µM, respectively.
The matching figures for `CCCNC(=O)c1ccc2cc(C(O)(c3cnc[nH]3)C(C)C)ccc2c1` (racemic): 0.038 µM, 0.013 µM and 3.4 µM.
For the molecule `CC(C)NC(=O)c1ccc2cc(C(O)(c3c[nH]cn3)C(C)C)ccc2c1` (racemic), the IC50 in [1] was determined as 0.075 µM; in assay [2], 0.012 µM; against Cytochrome P450 3A4, 9.3 µM.
For `CNC(=O)c1ccc2cc(C(O)(c3cnc[nH]3)C(C)C)ccc2c1Cl` (racemic), the figures for the IC50 (in assay [1]; in assay [2]; on Cytochrome P450 3A4) were 0.2 µM, 0.091 µM and above 10 µM, respectively.
The matching figures for `CNC(=O)c1ccc2cc(C(O)(c3c[nH]cn3)C(C)C)ccc2c1C` (racemic): 0.16 µM, 0.2 µM and above 10 µM.
For `CNC(=O)c1cc2ccc(C(O)(c3c[nH]cn3)C(C)C)cc2cc1C` (racemic), in that order: 0.039 µM, 0.012 µM and 3.6 µM.
For `CC(C)C(O)(c1ccc2c3c(ccc2c1)C(=O)NC3)c1c[nH]cn1` (racemic), the half-inhibitory concentration (IC50) in assay [1] was found to be 0.018 µM; against Cytochrome P450 3A4, 6.7 µM.
Molecule `CC(C)C(O)(c1ccc2c3c(ccc2c1)C(=O)N(C)C3)c1c[nH]cn1` (racemic) returned an IC50 in [1] of 0.022 µM.
The same measure, in the same setting: then `CC(C)C(O)(c1ccc2cc3c(cc2c1)CNC3=O)c1c[nH]cn1` (racemic), with 0.036 µM.
Regarding `CC(C)C(O)(c1ccc2cc3c(cc2c1)CN(C)C3=O)c1c[nH]cn1` (racemic), the IC50 came out at 0.019 µM in [1], 0.07 µM in [2] and 5.4 µM on Cytochrome P450 3A4.
Take `CC(C)C(O)(c1ccc2c3c(ccc2c1)C(=O)NC3)c1c[nH]cn1` (single isomer, unassigned; (-)): the IC50 at Cytochrome P450c11B3 is 0.013 µM; in [1], 0.015 µM; on Cytochrome P450 3A4, above 10 µM.
Regarding `CC(C)C(O)(c1ccc2c3c(ccc2c1)C(=O)NC3)c1c[nH]cn1` (stereo in doubt; (+)-27a), the IC50 was determined as 0.22 µM against Cytochrome P450c11B3, 0.06 µM in assay [1], 0.18 µM in assay [2] and 7.4 µM on Cytochrome P450 3A4.

For orientation: IC50 means the concentration needed to halve the response being measured.
